The target in test [1] is T1, GABA-A receptor; anion channel (Homo sapiens) (UniProt P14867+P47870+P18507+P28472+P48169+Q99928+Q9UN88+P34903+O00591+O14764+Q8N1C3+P18505+P78334+P47869+P31644+Q16445). Description: Inhibition of [3H]TBPS binding to GABA-A receptor at 100 uM. It is filed as protein-complex assay. The method in brief:
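Rat cerebral cortical membranes, about 1000 μg protein, in 50 mM Tris-citrate pH 7.5 containing 200 mM NaCl with 2 nM [35S]TBPS. Incubated 90 min at 23 °C, test compound at 100 μM. Picrotoxin 10 μM defined nonspecific binding. Ended by rapid filtration with one buffer wash, and filter radioactivity was counted.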

For test [2], the target named is T1, GABA-A receptor; anion channel (Homo sapiens). Description: Binding of [3H]- Diazepam radioligand against GABA receptor/chloride channel complex at 100 uM. It is filed as protein-complex assay. In a few lines:
(§1)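 Rat cerebral cortical membranes, about 1000 μg protein, in 50 mM Tris pH 7.4. Incubated with 5 nM [3H]diazepam for 30 min at 0 °C, test compound at 100 μM. Nonspecific binding was defined with 10 μM clonazepam. Ended by rapid filtration with one buffer wash, and retained radioactivity was counted.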

Test [3] is described as follows: Inhibition of [3H]BTX binding to guinea pig voltage-dependent sodium channel.
The species entered for test [4] is Mus musculus. In words: Antiepileptic (anticonvulsant) activity in mice through maximal electroshock seizure (MES) assay. It counts as functional, organism-based. The method in brief:
(§2)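 Mice dosed at 30, 100 and 300 mg/kg and tested 30 min after administration. Seizures were evoked by 60-cycle AC, 50 mA, delivered for 0.2 s through corneal electrodes, with saline instilled in the eye first. Protection means abolition of the hind limb tonic extension. MES ED50 was quantified on select compounds.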
(In general: In the maximal electroshock model the usual endpoint is tonic extension of the hind limbs.)

The target in test [5] is T1, GABA-A receptor; anion channel (Homo sapiens). Description: Binding of [3H]- muscimol radioligand against GABA receptor/chloride channel complex at 100 uM. It is filed as protein-complex assay. The method in brief: (§3)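 Rat brain membranes, about 1000 μg protein, in 50 mM Tris-citrate pH 7.1 with 5 nM [3H]muscimol. Incubated 30 min at 0 °C, test compound at 100 μM. Nonspecific binding was defined with 100 μM GABA. Bound ligand was separated by rapid filtration with one buffer wash, and filter radioactivity was counted.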

Test [6] relates to Mus musculus. In words: Antiepileptic (anticonvulsant) activity in mice through maximal electroshock seizure (MES) assay; No anticonvulsant activity at 300 mg/kg. It is filed as functional, organism-based. The arrangement: dose 300 mg/kg. The method in brief: as §2
The nature of test [7]: Inhibition of [3H]BTX binding to guinea pig voltage-dependent sodium channel. The source holds these as a separate data set.
Test [8] addresses T1, GABA-A receptor; anion channel (Homo sapiens). Description: Binding of [3H]- TBPS radioligand against Gamma-aminobutyric acid receptor at 100 uM. It is filed as protein-complex assay.
Test [9] is described as follows: Inhibition of [3H]BTX binding to guinea pig voltage-dependent sodium channel. This is another data set of the same source.
The target in test [10] is Gamma-aminobutyric acid receptor subunit gamma-1 (Rattus norvegicus) (UniProt P23574). In words: Inhibition of [3H]- Diazepam binding to Gamma-aminobutyric acid (GABA-A) receptor at 100 uM. The method in brief: as §1
Gamma-aminobutyric acid receptor subunit gamma-1 (Rattus norvegicus), sequence (P23574 whole entry): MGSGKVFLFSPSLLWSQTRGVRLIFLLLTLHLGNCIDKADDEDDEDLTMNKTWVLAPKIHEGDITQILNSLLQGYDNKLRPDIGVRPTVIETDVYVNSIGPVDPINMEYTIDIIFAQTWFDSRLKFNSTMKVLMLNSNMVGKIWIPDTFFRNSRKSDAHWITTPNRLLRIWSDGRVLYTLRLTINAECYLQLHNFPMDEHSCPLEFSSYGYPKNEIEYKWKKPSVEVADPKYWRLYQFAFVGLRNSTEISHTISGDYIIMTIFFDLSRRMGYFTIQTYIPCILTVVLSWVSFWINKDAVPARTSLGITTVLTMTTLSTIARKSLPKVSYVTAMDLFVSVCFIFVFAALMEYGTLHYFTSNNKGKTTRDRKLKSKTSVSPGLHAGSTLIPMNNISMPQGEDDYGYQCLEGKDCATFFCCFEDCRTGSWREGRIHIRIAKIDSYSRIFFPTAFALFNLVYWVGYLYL
The subject of test [11] is Mus musculus. In words: Antiepileptic (anticonvulsant) activity in mice through maximal electroshock seizure (MES) assay. No activity at 300 mg/kg. It counts as functional, organism-based. The arrangement: dose 300 mg/kg. The method in brief:
as §2

Test [12] concerns the target T1, GABA-A receptor; anion channel (Homo sapiens). In words: Inhibition of [3H]muscimol binding to GABA-A receptor at 100 uM. It counts as protein-complex assay. The method in brief: as §3

We go through 29 compounds from ChEMBL document CHEMBL1123533, “Anticonvulsant activity of piperidinol and (dialkylamino)alkanol esters” (J Med Chem, 1986).

A value given as a limit tells only on which side of the number the result lay.

Usually inhibition stands for the drop in the measured response relative to a control, in per cent. A higher inhibition goes with a strong effect. In general, IC50 refers to the concentration at which inhibition is half-maximal. Low readings indicate greater potency in that assay, high ones weaker potency in that assay. In the case of `CCN(CC)CCOC(=O)c1ccccc1-c1ccccc1`, the inhibition in test [1] was found to be 4%; in test [2], 26%; in test [5], 31%. The same compound registered an IC50 in test [3] of 7.5 µM. The compound further displayed an EC50 in the test filed under Mus musculus [4] of 10 mg/kg.
In test [3], `COc1ccc(C(=O)OC2CCN(C)CC2)cc1OC` displayed an IC50 of over 10 µM. The EC50 entry with Mus musculus [6] was “Not Active”.
On to `O=C1NC(=O)C(c2ccccc2)(c2ccccc2)N1` [PHENYTOIN], for which, in the test filed under Mus musculus [4], the EC50 is 9.5 mg/kg.
Compound `CN1CCC(OC(=O)c2ccccc2Oc2ccccc2)CC1` displayed a half-inhibitory concentration (IC50) in test [3] of 3.6 µM. The EC50 result in the test on Mus musculus [6] is reported as “Not Active”.
Compound `CN1CCC(OC(=O)c2ccccc2Cc2ccccc2)CC1` showed an IC50 in test [3] of 3.4 µM. Moreover, in the test listed under Mus musculus [4], the EC50 was under 30 mg/kg.
For the compound `CN1CCC(OC(=O)c2ccccc2C(=O)c2ccccc2)CC1`, the inhibition in test [2] was found to be 46%; in test [5], 21%. In addition, in the test with Mus musculus [6], the EC50 entry is “Not Active”. Also, the IC50 in test [7] was over 10 µM. Further, the Stimulation in test [8] came to 1%.
As to `CCN(CC)CCCOC(=O)c1ccccc1-c1ccccc1`, the inhibition in test [1] was found to be 47%; in test [2] it was 51%; in test [5] it was 59%. The compound also yielded an EC50 in the test listed under Mus musculus [4] of 7.8 mg/kg. Also, the half-maximal inhibitory concentration (IC50) in test [9] is 4.6 µM.
On to `CCN(CC)CCCOC(=O)c1ccccc1CCc1ccccc1`, for which the IC50 in [3] was determined as 6 µM. The EC50 in the test listed under Mus musculus [4] is under 30 mg/kg.
With `CN1CCC(OC(=O)c2cccc(O)c2)CC1`, the IC50 in test [3] was over 10 µM. The EC50 entry in the test with Mus musculus [6] is given as “Not Active”.
In turn, `COc1cccc(C(=O)OC2CCN(C)CC2)c1` gave an EC50 in the test filed under Mus musculus [4] of under 100 mg/kg.
The compound `COc1ccc(CCC(=O)OC2CCN(C)CC2)cc1OC` returned a 50% inhibitory concentration (IC50) in test [3] of over 10 µM. The EC50 result in the test with Mus musculus [6] is recorded as “Not Active”.
In the case of `CCC(=O)OC1CCN(C)CC1`, the EC50 entry in the test with Mus musculus [6] was “Not Active”. In test [7], the concentration for half-maximal inhibition (IC50) was over 10 µM. In addition, the figures for the Stimulation in [10] and in [8] were -14% and 9%, respectively. For the same compound, the inhibition in test [5] was found to be 10%.
In test [3], `Cc1ccc(C(=O)OC2CCN(C)CC2)cc1` came in with an IC50 of 10 µM. For the same compound, the EC50 result with Mus musculus [6] is “Not Active”.
`CN1CCC(OC(=O)c2ccc(-c3ccccc3)cc2)CC1` yielded an IC50 in test [3] of 10 µM. In the test listed under Mus musculus [4], this compound displayed an EC50 of under 100 mg/kg.
`CN1C(=O)CC(C)(c2ccccc2)C1=O` (configuration not stated) [METHSUXIMIDE] displayed an EC50 in the test listed under Mus musculus [4] of 76 mg/kg.
Take `CN1CCC(OC(=O)c2ccccc2-c2ccccc2)CC1`: in [3], the half-maximal inhibitory concentration (IC50) is 10 µM. Moreover, in the test listed under Mus musculus [4], the EC50 was determined as 12 mg/kg.
For `CN1CCC(OC(=O)c2ccc3ccccc3c2)CC1`, in that order: over 10 µM and under 100 mg/kg.
Regarding `CCN(CC)CC(C)OC(=O)c1ccccc1-c1ccccc1` (configuration not stated), the IC50 in [3] was determined as 6.8 µM. In addition, the EC50 in the test filed under Mus musculus [4] is under 30 mg/kg.
The compound `CCC1(c2ccccc2)C(=O)NC(=O)NC1=O` [PHENOBARBITAL] gave an EC50 in the test filed under Mus musculus [4] of 22 mg/kg.
On to `COc1ccccc1C(=O)OC1CCN(C)CC1`, for which the concentration for half-maximal inhibition (IC50) in [3] is over 10 µM. The EC50 entry in the test on Mus musculus [6] is given as “Not Active”.
As for `CN1CCC(OC(=O)c2ccccc2CCc2ccccc2)CC1`, the inhibition amounted to 50% in test [2] and 27% in test [5]. Moreover, the half-maximal inhibitory concentration (IC50) in test [3] worked out at 5.4 µM. Moreover, the EC50 in the test listed under Mus musculus [4] was determined as 25 mg/kg.
As for `CCN(CC)CCOC(=O)c1ccccc1CCc1ccccc1`, the IC50 in [3] worked out at 3.9 µM. This compound came in with an EC50 in the test listed under Mus musculus [4] of under 300 mg/kg.
As to `CN1CCC(C)(OC(=O)c2ccccc2CCc2ccccc2)CC1`, the inhibition in test [2] was found to be 42%; in [5], 40%. Moreover, in test [3], the IC50 amounted to 3.2 µM. In the test listed under Mus musculus [4], this compound yielded an EC50 of 28 mg/kg. For the same compound, the Stimulation in [8] came to 50%.
Consider `CN1CCC(C)(OC(=O)c2ccccc2-c2ccccc2)CC1`, for which the IC50 in test [3] was determined as 3.8 µM. Moreover, the EC50 entry with Mus musculus [6] is “Not Active”.
For `CN1CCC(OC(=O)c2ccccc2Br)CC1`, in that order: over 10 µM and “Not Active”.
For `Cc1[nH]c(C)c(C(=O)OC2CCN(C)CC2)c1C`, in that order: over 10 µM and “Not Active”.
As to `CN1CCC(OC(=O)c2ccccc2COc2ccccc2)CC1`, the figures for the inhibition in test [2] and in test [5] were 37% and 35%, respectively. Further, the IC50 in test [3] was over 10 µM. This compound registered an EC50 in the test listed under Mus musculus [4] of 26 mg/kg. For the same compound, the Stimulation in test [8] was found to be 37%.
As for `CN1CCC(OC(=O)c2ccc(Cl)cc2)CC1`, the half-inhibitory concentration (IC50) in test [3] is over 10 µM. For the same compound, the EC50 entry in the test with Mus musculus [6] was “Not Active”.
With `Cc1cc(C)c(C(=O)OC2CCN(C)CC2)cc1C`, the inhibition in test [2] amounted to 37%; in [12] it was 57%. Moreover, in test [3], the half-inhibitory concentration (IC50) is over 10 µM. Also, in [8], the Stimulation stood at 3%. Besides, the EC50 in the test on Mus musculus [11] came to 46 mg/kg.
